Screens deposited in PubChem by The Scripps Research Institute Molecular Screening Center.
Hits are enriched below; roughly 2.7% of the tested compounds scored in any of these assays.
RBBP9 inhibitor – human RBBP9 hydrolase inhibition; AID 1515; inhibition, % at 7.94 µM; O75884; recombinant RBBP9, FP-Rh probe fluorescence polarization; 0.2% of 220,000 active;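 active = inhibition above the campaign mean of all tested compounds plus 3 SD, cut at about 14% in these data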;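 note: plate controls were DMSO wells with RBBP9 for no effect and wells lacking RBBP9 protein for full effect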
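System: RBBP9 protein / Quantity: 2.5 µM RBBP9 dispensing solution, before mixing / Also added: Serine-hydrolase probe FP-Rh, 375 nM pre-mixing / Dosing: 7.94 µM single dose, 0.794% DMSO / Timing: enzyme-compound preincubation 30 min, then probe labeling 45 min, 25 °C / Signal: FP readout at 525/598 nm / Controls: DMSO-treated enzyme wells and wells lacking RBBP9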
pPAFAH inh – pPAFAH (human) enzyme inhibition. recombinant pPAFAH, FP-rhodamine probe fluorescence polarization. inhibition, % at 3.39 µM. Q13093. AID 463082. 1.5% of 330,000 active;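 active = inhibition above the mean inhibition across the screen plus 3 SD, cut at about 25% in these data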;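 note: inhibitors block binding of the rhodamine activity-based probe so polarization drops; 0% = enzyme with DMSO and 100% = wells lacking pPAFAH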
Target sequence (Q13093 whole entry, looked up): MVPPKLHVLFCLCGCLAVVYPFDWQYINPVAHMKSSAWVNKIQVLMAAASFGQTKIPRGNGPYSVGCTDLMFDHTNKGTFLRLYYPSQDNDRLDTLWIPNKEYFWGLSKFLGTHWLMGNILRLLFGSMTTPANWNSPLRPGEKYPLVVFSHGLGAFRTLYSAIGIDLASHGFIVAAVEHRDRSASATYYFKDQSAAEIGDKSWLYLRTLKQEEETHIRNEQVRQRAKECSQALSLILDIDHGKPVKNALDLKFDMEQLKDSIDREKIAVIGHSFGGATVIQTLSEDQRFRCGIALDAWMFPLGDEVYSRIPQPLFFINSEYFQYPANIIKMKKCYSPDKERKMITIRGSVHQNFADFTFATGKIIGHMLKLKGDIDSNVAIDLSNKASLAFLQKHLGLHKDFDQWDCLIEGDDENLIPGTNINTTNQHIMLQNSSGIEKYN
PAFAH1B3 FP inh – PAFAH1B3 (human) inhibition; Q15102; recombinant PAFAH1B3, FP-rhodamine probe, fluorescence polarization; inhibition, % at 3.39 µM; 0.28% of 340,000 active; AID 492972;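 active = inhibition above the screen-wide average of all tested compounds plus 3 SD, cut at about 25% in these data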;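 note: 0% = enzyme with DMSO only and 100% = wells lacking PAFAH1B3 protein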
PAFAH1B2 inh – blocks human PAF acetylhydrolase 1b catalytic subunit 2 | P68402 | recombinant PAFAH1B2, FP-rhodamine activity probe, fluorescence polarization | inhibition, % at 3.39 µM | 1.2% of 340,000 active;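 active = inhibition above the mean of all tested compounds plus 3 SD, cut at about 24% in these data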;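 note: 0% = enzyme with DMSO and 100% = wells lacking PAFAH1B2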
PAFAH2 inh – PAFAH2 (human) inhibition. Q99487. 0.99% of 340,000 active. recombinant PAFAH2, FP-rhodamine activity probe, fluorescence polarization. inhibition, % at 3.39 µM. AID 492956;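 active = inhibition above the mean over all tested compounds plus 3 SD, cut at about 30% in these data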;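 note: inhibitors block probe labeling of enzyme so polarization drops; 0% = enzyme with DMSO and 100% = wells lacking PAFAH2 protein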
PAFAH2 confirm – PAFAH2 (human) inhibition, confirmed. shares compounds with PAFAH2 inh. 65% of 2,300 active. AID 493030. recombinant PAFAH2, FP-rhodamine activity probe, fluorescence polarization. inhibition, % at 3.39 µM;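 active = mean inhibition over three repeats above a set limit taken from the earlier primary screen, cut at about 30% in these data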;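 note: inhibitor blocks binding of rhodamine activity probe so polarization falls; 0% = enzyme with DMSO and 100% = wells lacking PAFAH2 protein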
The depositor's hits bear a star; . = not tested or not shown.

SMILES | RBBP9 inhibitor | pPAFAH inh | PAFAH1B3 FP inh | PAFAH1B2 inh | PAFAH2 inh | PAFAH2 confirm
COc1ccc(Cl)cc1NC(=O)CN(C)C(=O)Cc1n[nH]c(=O)c2ccccc12 | . | 4 | 8 | 0 | 4 | .
N#Cc1nccnc1S(=O)(=O)c1cccs1 | -1 | -6 | . | . | . | .
CC(C)(C)C(=O)OC/C(N)=N/OC(=O)c1ccc(Cl)cc1 | -10 | 10 | 3 | 11 | 85* | 65*
COc1cc(OC)c(NS(=O)(=O)c2cccc(C(=O)OCC(=O)NCC3CCCO3)c2)cc1Cl (stereo not given) | -1 | 18 | -2 | 3 | 39* | 31*
Cc1cccc(N2CCN(C(=O)/C=C/c3cccs3)CC2)c1C | -6 | 2 | 2 | 0 | -2 | .
O=C(COC(=O)c1ccc2ncsc2c1)Nc1cc([N+](=O)[O-])ccc1Cl | . | -2 | -11 | -8 | 8 | .
O=C(CCc1ccccc1)Nc1ccccc1C(=O)NCc1ccco1 | -10 | 5 | 5 | 2 | 30* | 30*
COc1ccc(/C=C/C(=O)ONC2=NCCCCC2)cc1OC | -6 | 4 | -1 | 2 | 51* | 44*
O=C1NC(c2ccccc2)=N/C1=C/c1ccco1 | -8 | 12 | 5 | 0 | -1 | .
Cc1ccc(C)c(NC(=O)COC(=O)c2ccc3c(c2)OCCO3)c1 | . | 1 | 6 | 1 | 53* | 61*
N/C(Cc1ccc(Cl)cc1)=N\OC(=O)c1ccccc1 | 0 | 2 | 3 | 8 | 83* | 76*
COc1ccc(S(=O)(=O)N2CCCCCC2)cc1 | -8 | 5 | 8 | 3 | 4 | .
Cc1c(C)c2ccc(OC(C)C(=O)N3CC[C@@]4(O)CCCC[C@H]4C3)cc2oc1=O (stereo not given in full) | . | 0 | 6 | 2 | 4 | .
CCOC(=O)Cn1cncc1-c1ccc([N+](=O)[O-])cc1 | -4 | 3 | 4 | 3 | -3 | .
CSc1ccc(/C=C/C(=O)OCC(=O)NC2CC2)cc1 | . | 3 | 1 | 0 | 57* | 48*
CC(=O)Nc1ccc(C(=O)OCc2ccc(Cl)c(Cl)c2)cc1 | -2 | 1 | 4 | 5 | 61* | 63*
COc1ccc(/C=C/C(=O)OCC(=O)NCc2ccco2)c(OC)c1 | 1 | 13 | -1 | 1 | 74* | 69*
Cc1ccccc1OCCOc1cccc(/C=N/NC(=O)Cc2nnc(N)s2)c1 | -10 | 9 | -4 | 4 | 33* | 16
C/C=N\NC(=O)COc1cc(C)ccc1C | -8 | 5 | . | . | . | .
CCCCCCCc1nc2nc(C)c(Br)c(=O)n2[nH]1 | -9 | 20 | 10 | 13 | 38* | 35*
CCc1ccc(C(=O)OCC(=O)N2CCCCCC2)cc1 | . | -4 | 2 | -1 | 38* | 18
CC(=O)Nc1ccc(C(=O)OCC(=O)NCc2ccccc2)cc1 | 2 | -6 | 8 | 2 | 55* | 46*
FC(F)(F)c1cccc(Cn2nnnc2-c2cc(Cl)cc(Cl)c2)c1 | -7 | 6 | -2 | -6 | -5 | .
O=C1C=C(Nc2ccc(Cl)cc2Cl)CC(c2ccco2)C1 (stereo not given) | 1 | 19 | -2 | 5 | 45* | 37*
O=c1oc(-c2cccs2)nc2ccccc12 | 0 | -1 | 19 | 6 | 56* | 35*
SMILES | RBBP9 inhibitor | pPAFAH inh | PAFAH1B3 FP inh | PAFAH1B2 inh | PAFAH2 inh | PAFAH2 confirm
Cn1nccc1C(=O)OCC(=O)Nc1ccccc1 | . | . | -4 | -3 | 40* | 28
O=C1/C(=C\c2cc(Cl)c(O)c(Cl)c2)SC(=S)N1Cc1ccccc1 | . | . | -72 | -45 | -78 | .
Cc1nn(-c2ccccc2)c2sc(C(=O)O)cc12 | -8 | 4 | 3 | 3 | 4 | .
Cn1cccc1CC(=O)N/N=C/c1cccc2ccccc12 | -4 | 13 | -4 | 5 | 5 | .
COc1ccccc1N1CCN(C2CCN(S(=O)(=O)c3ccc4ccccc4c3)CC2)CC1 | -5 | 2 | 9 | 1 | -2 | .
O=C(c1cc(-c2ccc(Cl)cc2Cl)on1)N1CCN(C(=O)c2ccco2)CC1 | -6 | 9 | -4 | 1 | 65* | 41*
